Assay outcomes (PubChem BioAssay)
KCNK9 block – KCNK9 potassium channel inhibitors, primary screen, HEK293 cells, thallium flux | Potassium channel subfamily K member 9 (Homo sapiens), Q9NPC2 | FluxOR thallium flux fluorescence; hits give low values | B-score at 10 µM | actives 1.2% (n = 310,000) | AID 488922, 2010;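 active means ratio B-score over 3 SD below the library mean, with starting fluorescence within 5 SD of its mean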;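 further: negative B-score means less thallium flux so channel inhibition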
Target sequence (Q9NPC2 whole entry, looked up): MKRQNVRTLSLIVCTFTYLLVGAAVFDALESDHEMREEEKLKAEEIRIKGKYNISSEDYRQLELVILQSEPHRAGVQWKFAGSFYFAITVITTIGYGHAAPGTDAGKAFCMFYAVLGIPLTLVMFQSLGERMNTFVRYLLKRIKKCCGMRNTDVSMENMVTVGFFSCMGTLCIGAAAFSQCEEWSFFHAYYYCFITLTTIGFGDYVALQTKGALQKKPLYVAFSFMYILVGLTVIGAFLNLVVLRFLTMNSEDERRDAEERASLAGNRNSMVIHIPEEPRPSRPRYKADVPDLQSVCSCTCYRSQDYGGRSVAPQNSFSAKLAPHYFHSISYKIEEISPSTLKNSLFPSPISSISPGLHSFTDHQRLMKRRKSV
KCNQ1 inh – inhibitors of human KCNQ1 channel, primary screen, cell-based, thallium flux, high-throughput | Potassium voltage-gated channel subfamily KQT member 1 (Homo sapiens), P51787 | CHO-K1 KCNQ1, FluxOR thallium flux fluorescence; hits give high values | B-score at 10 µM | actives 1.3% (n = 310,000);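 active means compounds whose thallium flux B-score, printed positive for inhibition, exceeds three library SD while starting fluorescence stays within three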;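 further: channel opened by potassium depolarization with thallium stimulus after 20 min compound exposure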
hERG protect – hERG rescue from dofetilide block, primary screen, cell-based, CHO-hERG, FluxOR thallium flux, dofetilide IC70; dofetilide IC70 present; AID 1511, 2009; activation (rescue from dofetilide block), less the hit threshold, % at 10 µM; actives 0.51% (n = 310,000);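 active means activation above the mean of controls blocked by dofetilide plus 5 SD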;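 further: thallium influx through hERG after potassium depolarization seen as dye fluorescence rise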
Cl transport mod – KCC2 cotransporter modulators, thallium flux, primary screen, cell-based, HEK293 KCC2, FluoZin-2 fluorescence, MLSMR | KCC2 cells, thallium flux FluoZin-2 fluorescence | AID 1456, 2008 | Solute carrier family 12 member 5 (Homo sapiens), Q9H2X9 | actives 2.2% (n = 190,000) | B-score of Tl+ flux slope (higher = more flux/activation; lower = inhibition) at 10 µM;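 active means thallium flux slope and its plate-corrected score both differing from the plate sample mean at a set confidence after two filtering rounds, in either direction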;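 further: slope of fluorescence scaled to starting intensity during 10 to 20 s after thallium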
KCNQ1 act – potentiators or activators of KCNQ1 channel, primary screen, cell-based, thallium flux, high-throughput | Potassium voltage-gated channel subfamily KQT member 1 (Homo sapiens), P51787 | CHO-K1 KCNQ1, thallium flux FluxOR fluorescence; hits give high values | B-score at 10 µM | actives 0.35% (n = 310,000);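 active means fluorescence ratio B-score, a plate-corrected score, at least three library SD, with initial intensity B-score within 5 SD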
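assay system = KCNQ1-transfected CHO-K1 cells | medium = assay buffer with matched DMSO | probe or stimulus = depolarizing K+/Tl+ stimulus, K2SO4 and Tl2SO4 each 12.5 mM in 5x stock | dosing = single dose | incubation = dye 90 min, compound 20 min, room temperature | detection = kinetic FluxOR fluorescence, 10 s baseline plus 110 s post-stimulus | evaluation = ratio B score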
KCNK3 block – human KCNK3 channel inhibitors, primary screen, CHO cells, FluxOR thallium flux, B-score | FluxOR fluorescence; hits give low values | actives 0.84% (n = 340,000) | AID 602410, 2012 | B-score at 10 µM | Potassium channel subfamily K member 3 (Homo sapiens), O14649;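 active means B-score under library mean minus 4 SD, starting fluorescence ratio at most library mean plus 5 SD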;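 further: more negative B-score means stronger inhibition of thallium flux through KCNK3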
KCNQ1 block val – KCNQ1 potassium channel inhibitors, confirmation, cell-based, Tl flux, duplicate | inhibition, % at 10 µM | AID 588353, 2011 | KCNQ1 cell line, FluxOR thallium flux fluorescence | shares compounds with KCNQ1 inh | actives 93% (n = 1,600);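 active means primary screen active, with duplicate mean exceeding buffer control mean plus 3 SD of buffer wells, cut at about 28% in these data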;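 further: 0% = buffer control ratio and 100% = XE991 inhibitor control ratio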
CHO KCNQ1 ctr – thallium flux effects in parental CHO cells, counter-screen for KCNQ1 inhibitor project, cell-based, Tl flux; shares compounds with KCNQ1 inh; parental CHO-K1, FluxOR thallium flux fluorescence ratio; hits give low values; zero means no signal rise above baseline; fluorescence ratio (Tl flux) at 10 µM; actives 21% (n = 1,600);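 active means mean of duplicate thallium-flux fluorescence ratios in parental host cells more than 5 SD below the buffer control mean, cut at about 0.38 in these data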;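 further: ratio is peak minus minimum fluorescence divided by baseline fluorescence; actives read low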
KCNQ1 ephys val – KCNQ1 channel inhibitors, confirmation, orthogonal assay, cell-based, automated electrophysiology; shares compounds with KCNQ1 inh; calls only at 10 µM; actives 20% (n = 490); KCNQ1-CHO cells, automated patch clamp current; AID 624120, 2012;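 active means KCNQ1 current drop exceeding 3 SD of negative control wells, seen in both duplicate runs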;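 further: steady state current during a 2 s step from -80 to +40 mV; negative values mean current inhibition and positive values mean potentiation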
KCNQ2 spec – KCNQ2 channel inhibition, selectivity assay for KCNQ1 inhibitor project, cell-based | KCNQ2 cells, FluxOR thallium flux fluorescence | inhibition, % at 10 µM | actives 71% (n = 1,600) | shares compounds with KCNQ1 inh;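 active means mean percent inhibition of the KCNQ2 thallium signal more than 5 SD above the buffer-only control wells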;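 further: KCNQ2 expressed in CHO cells; 0% = buffer control wells and 100% = XE-991 inhibitor control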
KCNQ1-KCNE1 inh – KCNQ1/KCNE1 channel inhibition, selectivity assay for KCNQ1 inhibitor project, CHO-K1 cells, thallium flux, FluxOR | shares compounds with KCNQ1 inh | FluxOR thallium flux fluorescence | inhibition, % at 10 µM | actives 77% (n = 1,600);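 active means mean percent inhibition of duplicate wells above the buffer-only control mean plus 3 SD of those controls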;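 further: 0% = buffer only wells and 100% = XE-991 inhibitor control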
An asterisk follows results filed as active; i = inactive; / = no result given; + = active, no number. An excerpt weighted towards active compounds, which were near 4.1% of everything screened.

SMILES | KCNK9 block | KCNQ1 inh | hERG protect | Cl transport mod | KCNQ1 act | KCNK3 block | KCNQ1 block val | CHO KCNQ1 ctr | KCNQ2 spec | KCNQ1-KCNE1 inh | others
COC(=O)CN1C(c2ccccc2O)Nc2ccc(Br)cc2C1c1ccccc1 (stereo not given) | -6.6* | 8* | -10 | -1.1 | i | i | 98* | 0.36* | 86%* | 132%*
CC12CCC(=O)N1C(C(=O)Nc1cc(C(F)(F)F)ccc1N1CCCCC1)CS2 (stereo not given) | i | 7* | -19 | / | i | i | 46* | 0.41 | 103%* | 48%*
O=C(Cc1ccccc1Cl)Nc1cccc(S(=O)(=O)N2CCCCCC2)c1 | / | / | / | / | / | i | / | / | / | /
CC(C)c1ccc(N(CC(=O)NC2CCCC2)C(=O)CCC(=O)Nc2ccccn2)cc1 | i | i | -4 | / | i | i | / | / | / | /
CCC1(CC)Cc2ccccc2-c2nc(-c3ccccc3)oc(=O)c21 | i | 7* | -12 | / | i | i | 60* | 0.45 | 103%* | 91%*
Cc1ccc(S(=O)(=O)NCc2ccncc2)c(C)c1C | i | 7* | -20 | -0.0083 | i | i | 56* | 0.51 | i | i
O=C(Nc1ccccc1)Nc1ccc(Cl)c(S(=O)(=O)N2CCOCC2)c1 | i | 11* | -20 | 0.56 | i | i | 0 | 0.56 | i | i
NC(=O)c1ccsc1NC(=O)COC(=O)Cc1ccccc1Cl | / | / | / | / | / | i | / | / | / | /
Cc1cccc(C)c1OCC(O)CN(Cc1ccccc1O)C1CCCCC1 (stereo not given) | i | 7* | -17 | 0.028 | i | i | 94* | 0.42 | 114%* | 55%* | KCNQ1 ephys val=+
CC(=O)c1ccc(NC(=O)Nc2cccc(Cl)c2)cc1 | i | 8* | -17 | / | i | i | 88* | 0.47 | 61%* | i | KCNQ1 ephys val=i
COc1ccc2c(c1)-c1nc(/N=C/c3ccc(O)cc3)sc1CC2 | / | / | / | -0.2 | / | i | / | / | / | /
COc1ccc([C@H]2CC(=O)C=C(c3cc4ccccc4s3)C2)cc1OC | / | / | / | / | / | i | / | / | / | /
NC(CSC1(c2ccc(Cl)cc2)c2ccccc2-c2ccccc21)C(=O)O (stereo not given) | / | / | / | / | / | i | / | / | / | /
O=C(CCNS(=O)(=O)c1ccc(Cl)cc1)Nc1ccncc1 | i | i | -8 | / | i | i | / | / | / | /
CC(=O)[C@@]1(O)C(C)CC2C3C=C(C)C4=Cc5c(cnn5-c5ccccc5)C[C@]4(C)C3C(O)C[C@@]21C (stereo not given in full) | i | 7* | -14 | 0.82 | i | i | 102* | 0.36* | i | 115%*
CN1/C(=C\C(=O)Nc2ccc(Cl)cc2)C(C)(C)c2ccccc21 | -7.2* | 10* | -24 | -0.53 | i | i | 99* | 0.49 | 116%* | 48%* | KCNQ1 ephys val=i
COc1ccc(NC(=O)N(C)C[C@H]2Oc3c(NS(=O)(=O)c4cccs4)cccc3C(=O)N([C@@H](C)CO)C[C@@H]2C)cc1 | / | / | / | / | / | i | / | / | / | /
O=C(Nc1cccc(Cl)c1)Nc1ccc2nccnc2c1 | i | 7* | -8 | / | i | i | 98* | 0.43 | 92%* | 100%* | KCNQ1 ephys val=i
c1ccc2c(c1)ncn2CCCCOc1ccc2c(c1)CCC2 | i | 7* | -18 | / | i | i | 118* | 0.48 | 91%* | 82%* | KCNQ1 ephys val=i
CCN(CC)c1ccc(NC(=O)CN(C)Cc2cccs2)cc1 | i | i | -6 | / | i | i | / | / | / | /
O=C1NC[C@H](Cc2ccccc2)N(CC2CCN(CCCC3CCCC3)CC2)C1=O | / | / | / | / | / | i | / | / | / | /
O=C(Nc1cccc(S(=O)(=O)N2CCCCC2)c1)Nc1ccc(Cl)cc1Cl | i | 7* | -10 | -0.021 | i | i | 98* | 0.45 | 97%* | 70%* | KCNQ1 ephys val=i
Cc1ccc(F)cc1NCC(=O)Nc1ccc(Br)cc1 | i | 8* | -17 | 1.4 | i | i | 70* | 0.49 | 99%* | 78%*
CC(C)(CO)[C@@H](O)C(=O)NCCC(=O)O | / | / | / | / | / | i | / | / | / | /
O=C(Nc1ccc(Br)cc1)Nc1cnccn1 | i | 7* | -11 | / | i | i | 0 | 0.56 | i | i
Cc1ccccc1OCC(O)CN(Cc1ccccc1O)C1CCCCC1 (stereo not given) | i | 12* | -15 | 0.055 | i | i | 90* | 0.41 | 120%* | 140%* | KCNQ1 ephys val=+
Nc1c(N(CCCO)C(=O)CCCN2C(=O)c3cccc4cccc(c34)C2=O)c(=O)[nH]c(=O)n1Cc1ccccc1 | / | / | / | / | / | i | / | / | / | /
CCN=C(NCC)SC1CC(=O)N(c2cccc(OC)c2)C1=O (stereo not given) | i | 11* | -23 | 2.2 | i | i | 64* | 0.44 | 71%* | 62%*
Cc1ccc(N2CC(C(=O)Nc3ccc(S(=O)(=O)Nc4ncccn4)cc3)CC2=O)cc1C (stereo not given) | i | i | -5 | / | i | i | / | / | / | /
